# Several values for one entry are separate records, joined by “and”; a condition that tells them apart may be missing. Equal entries are not always repeated. Activity calls are given as the source filed them. The calls are words filed in the database; no cut-off is given here.
# Experiments:
# NCI-H460 [1] = assay: Cytotoxicity against human NCI-H460 cells assessed as growth inhibition after 48 hrs by SRB assay; type: functional
# In short: (§1)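 Cells kept at 37 °C, 5% CO2, up to passage 15. Plated at 7500 cells/well in DMEM with 5% FBS and 1% gentamycin, grown 24 h, then given 10-fold serial dilutions for 48 h. Fixed with 10% TCA (final), SRB-stained, read at 540 nm, normalized at 630 nm. GI50 is the concentration halving net protein staining versus controls, taken from optical density data.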
# [2] = Cytotoxicity against human DU145 cells assessed as growth inhibition after 48 hrs by SRB assay; type: functional, DU-145; in short: as §1
# [3] = Cytotoxicity against human SKOV3 cells assessed as growth inhibition after 48 hrs by SRB assay; type: functional, SK-OV-3; in short: as §1
# Leucine aminopeptidase [4] = molecular target: T1, Leucine aminopeptidase (Sus scrofa, UniProt Q29571); assay: Prodrug conversion assessed as porcine leucine aminopeptidase-mediated compound cleavage by HPLC analysis; type: ADME; details: pig
# T1 sequence (Q29571 whole entry): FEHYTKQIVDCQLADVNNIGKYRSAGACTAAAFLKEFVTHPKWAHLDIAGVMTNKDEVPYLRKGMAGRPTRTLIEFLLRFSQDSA
# In short: (§2)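 Porcine kidney microsomal LAP; units defined with 24 mM L-leucine p-nitroanilide in 50 mM sodium phosphate pH 7.2 at 37 °C. Enzyme preincubated in the same buffer at 37 °C, then substrate added. Aliquots were quenched with acetonitrile on ice, centrifuged and run on C18 HPLC (acetonitrile/water, 0.05% TFA, 1.0 mL/min, 22 °C, diode-array UV). Cleavage % from the parent/prodrug peak-area ratio; amounts from calibration curves.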
# Leucine aminopeptidase [5] = molecular target: T1, Leucine aminopeptidase; assay: Prodrug conversion assessed as porcine leucine aminopeptidase-mediated compound cleavage after 24 hrs using 3.6 units of enzyme by HPLC analysis; type: ADME; details: pig; in short: as §2
# Tubulin (Bos taurus) [6] = molecular target: T2, Tubulin (Bos taurus) (UniProt Q6B856+Q862L2+Q862F3); assay: Displacement of [3H]colchicine from bovine brain tubulin at 1 uM after 10 mins by scintillation counting analysis
# In short: (§3)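 1.0 μM tubulin with 5.0 μM [3H]colchicine and inhibitor at 1.0 or 5.0 μM. Buffer: 5% DMSO, 1.0 M monosodium glutamate pH 6.6, 0.5 mg/mL BSA, 0.1 M glucose-1-phosphate, 1.0 mM MgCl2, 1.0 mM GTP. Incubated 10 min at 37 °C, stopped with ice-cold water, collected on DEAE-cellulose filters and scintillation counted. Corrected for filter binding without tubulin; % inhibition against no-inhibitor controls.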
# HUVEC = assay: Antivascular activity in HUVEC cells assessed as disruption of capillary-like network of tubules formation at 0.1 uM by matrigel assay; type: functional, cell-based; details: Homo sapiens
# In short: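 HUVECs (124,000 per well in M200 with growth factors) plated on Matrigel (9.5 mg/mL) that had been set for 60 min at 37 °C. Cells incubated 16 h at 37 °C to form tubule networks. Then treated at 0.01, 0.1 or 1.0 μM and photographed, 9 fields/well with 40x objective.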
# Tubulin (Bos taurus) [7] = molecular target: T2, Tubulin (Bos taurus); assay: Displacement of [3H]colchicine from bovine brain tubulin at 5 uM after 10 mins by scintillation counting analysis; in short: as §3
# [8] = Retention time of the compound by HPLC analysis; type: physicochemical
# In short: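 Reversed-phase C18 HPLC (4.6 × 150 mm, 5 μm) at 25 °C with diode-array detection at 190–400 nm. Acetonitrile against water or 0.1% TFA/water. Gradient 10% to 100% acetonitrile over 40 min, or in method C 10% acetonitrile for 5 min then to 100% over 5–25 min, at 1.0 mL/min.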
# MDA-MB-231 [9] = assay: Induction of tumor-specific vascular damage in luciferase expressing human MDA-MB-231 cells xenografted in SCID mouse assessed as reduction in light emission at 80 mg/kg at 2 hrs post dose by bioluminescence imaging assay relative to control; type: functional; details: MDA-MB-231, 2 h
# MDA-MB-231 [10] = assay: Induction of tumor-specific vascular damage in luciferase expressing human MDA-MB-231 cells xenografted in SCID mouse assessed as reduction in light emission at 80 mg/kg at 4 hrs post dose by bioluminescence imaging assay (reference value: 22%); type: functional; details: MDA-MB-231, 4 h
# Tubulin = Tubulin (Bos taurus, UniProt Q6B856+Q862L2+Q862F3); assay: Inhibition of bovine brain tubulin polymerization preincubated for 15 mins by spectrophotometric analysis
# In short: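 Purified bovine brain tubulin, 1.0 mg/mL (10 μM), in 0.8 M monosodium glutamate pH 6.6 with 4% DMSO and varied compound. Temperature jumped from 0 to 30 °C; turbidity at 350 nm followed for 20 min.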
# MDA-MB-231 [11] = assay: Induction of tumor-specific vascular damage in luciferase expressing human MDA-MB-231 cells xenografted in SCID mouse assessed as reduction in light emission at 80 mg/kg at 24 hrs post dose by bioluminescence imaging assay (reference value: 24%); type: functional; details: MDA-MB-231, 24 h
# NCI-H460 [12] = assay: Cytotoxicity against human NCI-H460 cells assessed as growth inhibition using compound dissolved in water after 48 hrs by SRB assay; type: functional; details: NCI-H460, 48 h; in short: as §1
# [13] = Cytotoxicity against human DU145 cells assessed as growth inhibition using compound dissolved in water after 48 hrs by SRB assay; type: functional; details: DU-145, 48 h; in short: as §1
# [14] = Cytotoxicity against human SKOV3 cells assessed as growth inhibition using compound dissolved in water after 48 hrs by SRB assay; type: functional; details: SK-OV-3, 48 h; in short: as §1
# NCI-H460 [15] = assay: Cytotoxicity against human NCI-H460 cells assessed as growth inhibition using compound dissolved in DMSO after 48 hrs by SRB assay; type: functional; details: NCI-H460, 48 h; in short: as §1
# [16] = Cytotoxicity against human SKOV3 cells assessed as growth inhibition using compound dissolved in DMSO after 48 hrs by SRB assay; type: functional; details: SK-OV-3, 48 h; in short: as §1
# Leucine aminopeptidase [17] = molecular target: T1, Leucine aminopeptidase; assay: Prodrug conversion assessed as porcine leucine aminopeptidase-mediated compound cleavage at 25 hrs using 0.12 units of enzyme by HPLC analysis; type: ADME; details: pig; in short: as §2
# [18] = Cytotoxicity against human DU145 cells assessed as growth inhibition using compound dissolved in DMSO after 48 hrs by SRB assay; type: functional; details: DU-145, 48 h; in short: as §1
# Leucine aminopeptidase [19] = molecular target: T1, Leucine aminopeptidase; assay: Activity at porcine leucine aminopeptidase by HPLC analysis; type: ADME; details: pig; in short: as §2
smiles,measurement,setting,value
COc1ccc2c(c1NC(=O)CN)CCC=C2c1cc(OC)c(OC)c(OC)c1,GI50,"NCI-H460 [1]; Homo sapiens, NCI-H460, 48 h",0.0365 µM
same,GI50,"[2]; Homo sapiens, DU-145, 48 h",0.0501 µM
same,GI50,[3],0.0138 µM
COc1ccc(/C=C/c2cc(OC)c(OC)c(OC)c2)c(NC(=O)[C@H](N)CO)c1.Cl,GI50,"NCI-H460 [1]; Homo sapiens, NCI-H460, 48 h",2.24 µM
same,GI50,"[2]; Homo sapiens, DU-145, 48 h",4.55 µM
same,GI50,"[3]; Homo sapiens, SK-OV-3, 48 h",2.29 µM
same,Drug metabolism,Leucine aminopeptidase [4],90%
COc1ccc2c(c1NC(=O)[C@@H](N)CO)CCC=C2c1cc(OC)c(OC)c(OC)c1.Cl,GI50,NCI-H460 [1],18.6 µM
same,GI50,[2],26 µM
same,GI50,[3],11.6 µM
same,Drug metabolism,Leucine aminopeptidase [5],< 10%
same,Drug metabolism,Leucine aminopeptidase [4],< 10%
COc1ccc(/C=C\c2cc(OC)c(OC)c(OC)c2)c(N)c1N,inhibition,Tubulin (Bos taurus) [6],55% and 46%
same,Activity,HUVEC,Active
same,inhibition,Tubulin (Bos taurus) [7],87% and 86%
COc1ccc(/C=C\c2cc(OC)c(OC)c(OC)c2)c(NC(=O)[C@@H](N)CO)c1NC(=O)[C@@H](N)CO,GI50,NCI-H460 [1],24.4 µM
same,GI50,[2],33.6 µM
same,GI50,[3],25.9 µM
same,Drug metabolism,Leucine aminopeptidase [4],metabolite_notdetected
COc1ccc(/C=C\c2cc(OC)c(OC)c(OC)c2)c(N)c1,inhibition,Tubulin (Bos taurus) [6],55%
same,inhibition,Tubulin (Bos taurus) [7],88% and 75%
COc1ccc2c(c1NC(=O)[C@@H](N)CO)CCCC=C2c1cc(OC)c(OC)c(OC)c1.Cl,GI50,[3],47 µM
same,Drug metabolism,Leucine aminopeptidase [5],< 10%
same,Drug metabolism,Leucine aminopeptidase [4],< 10%
COc1ccc(/C=C\c2cc(OC)c(OC)c(OC)c2)c(NC(=O)[C@@H](N)CO)c1,GI50,"NCI-H460 [1]; Homo sapiens, NCI-H460, 48 h",0.0333 µM
same,GI50,"[2]; Homo sapiens, DU-145, 48 h",0.0347 µM
same,GI50,"[3]; Homo sapiens, SK-OV-3, 48 h",0.0395 µM
COc1ccc2c(c1N)CCC=C2c1cc(OC)c(OC)c(OC)c1,Retention_time,[8],12.1 min
COc1ccc(/C=C\c2cc(OC)c(OC)c(OC)c2)c(N)c1N.Cl,GI50,NCI-H460 [1],0.124 µM
same,inhibition in vivo at 80 mg/kg,MDA-MB-231 [9],95%
same,inhibition in vivo at 80 mg/kg,MDA-MB-231 [10],94%
same,GI50,[2],0.205 µM
same,IC50,Tubulin,2.3 µM
same,GI50,[3],0.0228 µM
same,inhibition in vivo at 80 mg/kg,MDA-MB-231 [11],79%
COc1ccc(/C=C\c2cc(OC)c(OC)c(OC)c2)c(NC(=O)CN)c1NC(=O)CN.Cl.Cl,GI50,NCI-H460 [12],> 96.6 µM
same,GI50,[13],> 90.4 µM
same,Drug metabolism,Leucine aminopeptidase [4],< 50%
same,GI50,[14],> 56.4 µM
same,GI50,NCI-H460 [15],> 68.5 µM
same,GI50,[16],39.3 µM
same,Drug metabolism,Leucine aminopeptidase [17],> 95%
same,GI50,[18],> 64.7 µM
COc1ccc2c(c1NC(=O)CN)CCCC=C2c1cc(OC)c(OC)c(OC)c1.Cl,GI50,NCI-H460 [1],0.567 µM
same,GI50,[2],0.773 µM
same,GI50,[3],0.203 µM
same,Activity,Leucine aminopeptidase [19],0.12 µM/min
same,Drug metabolism,Leucine aminopeptidase [4],100%
COc1ccc(/C=C\c2cc(OC)c(OC)c(OC)c2)cc1NC(=O)[C@@H](N)CO [OMBRABULIN],GI50,NCI-H460 [1],0.0241 µM
same,GI50,[2],0.0164 µM
same,IC50,Tubulin,14 µM
same,GI50,[3],0.00902 µM
same,Drug metabolism,Leucine aminopeptidase [4],95%
COc1ccc(/C=C\c2cc(OC)c(OC)c(OC)c2)c(N)c1.Cl,GI50,NCI-H460 [1],0.0263 µM
same,GI50,[2],0.0285 µM
same,IC50,Tubulin,2.5 µM
same,GI50,[3],0.00735 µM

# Source: ChEMBL document CHEMBL3763088, “Design, synthesis, and biological evaluation of water-soluble amino acid prodrug conjugates derived from combretastatin, dihydronaphthalene, and benzosuberene-based parent vascular disrupting agents” (Bioorg Med Chem, 2016)
